# According to ChEMBL document CHEMBL2034886, “Anticancer and radiosensitizing evaluation of some new pyranothiazole-Schiff bases bearing the biologically active sulfonamide moiety” (Eur J Med Chem, 2012):
# Tests used:
# [1] = test system: MCF7; experiment: Cytotoxicity against human MCF7 cells assessed as surviving fraction at 10 uM after 48 hrs by sulforhodamine B assay; format: functional
# Summary of the method: (§1)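 SRB assay on MCF7 breast cancer cells plated at 10^4 cells/well for 24 h before treatment. Compounds were dissolved in DMSO, diluted with saline and tested at 10, 25, 50 and 100 in triplicate wells for 48 h at 37 °C under 5% CO₂. Cells were fixed and stained 30 min with 0.4% SRB in 1% acetic acid, washed four times with acetic acid, and the dye was recovered in Tris-EDTA and read on an ELISA reader. IC50 was taken from the survival curve.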
# [2] = test system: MCF7; experiment: Cytotoxicity against human MCF7 cells assessed as surviving fraction at 25 uM after 48 hrs by sulforhodamine B assay; format: functional; summary of the method: as §1
# [3] = test system: MCF7; experiment: Cytotoxicity against human MCF7 cells assessed as surviving fraction at 50 uM after 48 hrs by sulforhodamine B assay; format: functional; set-up: unit not given here; summary of the method: as §1
# [4] = test system: MCF7; experiment: Cytotoxicity against human MCF7 cells assessed as surviving fraction at 100 uM after 48 hrs by sulforhodamine B assay; format: functional; summary of the method: as §1
# [5] = test system: MCF7; experiment: Cytotoxicity against human MCF7 cells after 48 hrs by sulforhodamine B assay; format: functional, cell-based; settings: MCF7, 48 h; summary of the method: as §1
# [6] = test system: MCF7; experiment: Cytotoxicity against 8 Gy irradiated human MCF7 cells assessed as surviving fraction at 10 uM after 1 hr by clonogenic assay (reference value: 0.927 +/- 0.02); format: functional
# Summary of the method: (§2)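 MCF7 cells were treated with compound at 10, 25, 50 or 100 combined with one 8 Gy dose of ¹³⁷Cs gamma radiation at 1 Gy/min. Surviving fraction was measured 1 h after irradiation and given as mean ± SE relative to control, analysed by one-way ANOVA. IC50 was derived by nonlinear regression curve fitting.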
# [7] = test system: MCF7; experiment: Cytotoxicity against 8 Gy irradiated human MCF7 cells assessed as surviving fraction at 25 uM after 1 hr by clonogenic assay (reference value: 0.927 +/- 0.02); format: functional; summary of the method: as §2
# [8] = test system: MCF7; experiment: Cytotoxicity against 8 Gy irradiated human MCF7 cells assessed as surviving fraction at 50 uM after 1 hr by clonogenic assay (reference value: 0.927 +/- 0.02); format: functional; summary of the method: as §2
# [9] = test system: MCF7; experiment: Cytotoxicity against 8 Gy irradiated human MCF7 cells assessed as surviving fraction at 100 uM after 1 hr by clonogenic assay (reference value: 0.927 +/- 0.02); format: functional; summary of the method: as §2
# [10] = test system: MCF7; experiment: Cytotoxicity against 8 Gy irradiated human MCF7 cells after 1 hr by clonogenic assay; format: functional, cell-based; settings: MCF7, light or radiation study; summary of the method: as §2
# [11] = test system: MCF7; experiment: Ratio of doxorubicin IC50 to compound IC50 for human MCF7 cells; format: functional
SMILES,Activity [1],Activity [2],Activity [3],Activity [4],IC50 [5],Activity [6],Activity [7],Activity [8],Activity [9],IC50 [10],Ratio IC50 [11]
COc1ccc(C2C(C#N)=C(/N=C/C=C/c3ccccc3)Oc3nc(Nc4ccc(S(N)(=O)=O)cc4)sc32)cc1 (stereo not drawn),0.828 fraction,60.1%,0.242,37%,28.9 µM,,,,,,
COc1ccc(C2C(C#N)=C(/N=C/c3ccc(O)cc3)Oc3nc(Nc4ccc(S(N)(=O)=O)cc4)sc32)cc1 (stereo not drawn),0.872 fraction,63.8%,0.37,30.7%,34.5 µM,,,,,,
COc1ccc(C2C(C#N)=C(/N=C/c3ccc(F)cc3)Oc3nc(Nc4ccc(S(N)(=O)=O)cc4)sc32)cc1 (stereo not drawn),0.845 fraction,55.1%,0.38,44.3%,28.9 µM,,,,,,
COc1ccc(C2C(C#N)=C(N)Oc3nc(Nc4ccc(S(N)(=O)=O)cc4)sc32)cc1 (stereo not drawn),0.81 fraction,55%,0.331,35%,27.5 µM,0.618 fraction (unitless),0.346 fraction (of 1),0.171 fraction,0.201 fraction (of control),14.8 µM,
COc1ccc(C2C(C#N)=C(/N=C/c3ccc4c(c3)OCO4)Oc3nc(Nc4ccc(S(N)(=O)=O)cc4)sc32)cc1 (stereo not drawn),0.814 fraction,66%,0.419,39.3%,38.2 µM,,,,,,
COc1ccc(C2C(C#N)=C(/N=C/c3ccc([N+](=O)[O-])cc3)Oc3nc(Nc4ccc(S(N)(=O)=O)cc4)sc32)cc1 (stereo not drawn),0.48 fraction,32.7%,0.313,38.1%,9.7 µM,0.403 fraction (unitless),0.201 fraction (of 1),0.1 fraction,0.13 fraction (of control),7.55 µM,3.3
COc1ccc(C2C(C#N)=C(/N=C/c3ccc(N(C)C)cc3)Oc3nc(Nc4ccc(S(N)(=O)=O)cc4)sc32)cc1 (stereo not drawn),0.792 fraction,70.1%,0.347,37.8%,36.2 µM,,,,,,
COc1ccc(C2C(C#N)=C(/N=C/c3ccccc3Cl)Oc3nc(Nc4ccc(S(N)(=O)=O)cc4)sc32)cc1 (stereo not drawn),0.541 fraction,32.3%,0.36,46%,10.2 µM,0.453 fraction (unitless),0.237 fraction (of 1),0.135 fraction,0.119 fraction (of control),9.11 µM,3.1
COc1ccc(C2C(C#N)=C(/N=C/c3ccc(Cl)cc3)Oc3nc(Nc4ccc(S(N)(=O)=O)cc4)sc32)cc1 (stereo not drawn),0.443 fraction,25.1%,0.355,29%,9.55 µM,0.311 fraction (unitless),0.217 fraction (of 1),0.17 fraction,0.201 fraction (of control),8.72 µM,
COc1ccc(C2C(C#N)=C(/N=C/c3cccc(Br)c3)Oc3nc(Nc4ccc(S(N)(=O)=O)cc4)sc32)cc1 (stereo not drawn),0.435 fraction,23.3%,0.371,30.9%,9.39 µM,0.319 fraction (unitless),0.211 fraction (of 1),0.119 fraction,0.235 fraction (of control),8.72 µM,3.4
COc1ccc(C2C(C#N)=C(/N=C/c3ccccc3)Oc3nc(Nc4ccc(S(N)(=O)=O)cc4)sc32)cc1 (stereo not drawn),0.825 fraction,66.8%,0.307,27.1%,33.5 µM,,,,,,
COc1ccc(C2C(C#N)=C(/N=C/c3ccc(Cl)cc3Cl)Oc3nc(Nc4ccc(S(N)(=O)=O)cc4)sc32)cc1 (stereo not drawn),0.693 fraction,50.3%,0.377,39.1%,23.5 µM,,,,,,
